Assay results from ChEMBL document CHEMBL3616436, “Synthesis, cytotoxicity and antimicrobial activity of thiourea derivatives incorporating 3-(trifluoromethyl)phenyl moiety” (Eur J Med Chem, 2015).
≈ marks a conversion by molar mass, not a printed value. Calls of active or inactive are those of the source. The rule behind the calls is not given here.

Legend:
[1] = Cytotoxicity against human MT4 cells; format: cell-based
[2] = tested on: Vesicular stomatitis virus; test: Antiviral activity against Vesicular stomatitis virus ATCC VR 1540 infected in African green monkey Vero 76 cells assessed as reduction of virus-plaque formation after 2 days by crystal violet staining; format: functional, organism-based; settings: ATCC VR 1540, Vero, 48 h
[3] = Cytotoxicity against bovine MDBK cells assessed as cell viability after 48 to 96 hrs by MTT assay; format: cell-based, Bos taurus; settings: cattle
[4] = Antiviral activity against Bovine viral diarrhea virus 1-NADL ATCC VR-534 infected in MDBK cells assessed as protection against virus-induced cytopathogenicity after 3 to 4 days by MTT assay; format: functional, cell-based; settings: Bovine viral diarrhea virus isolates and strains, ATCC VR-534, MDBK
Method in brief: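 Cells seeded in 96-well plates (BHK 5x10^4, MDBK 3x10^4 cells/well), grown overnight to confluence, infected at m.o.i. 0.01 (BHK for Reo-1, MDBK for BVDV); serial compound dilutions in maintenance medium with 0.5% inactivated FBS added after 1 h; viability by MTT after 3–4 days at 37°C; EC50 for 50% protection by linear regression.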

[5] = Cytotoxicity against BHK cells assessed as cell viability after 48 to 96 hrs by MTT assay; format: cell-based, Mesocricetus auratus; settings: hamster
Yellow fever virus = test: Antiviral activity against Yellow fever virus 17D infected in BHK cells assessed as protection against virus-induced cytopathogenicity after 3 to 4 days by MTT assay; format: functional, cell-based
Coxsackievirus B5 = test: Antiviral activity against Human coxsackievirus B5 ATCC VR-29 infected in African green monkey Vero 76 cells assessed as reduction of virus-plaque formation after 3 days by crystal violet staining; format: functional, organism-based; settings: Enterovirus B, ATCC VR-29, Vero, 72 h
Method in brief: (§1)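 Plaque reduction: Vero-76 at 2x10^5 cells/well grown to confluent monolayers, infected 2 h at 50–100 PFU/well; after removing unadsorbed virus, overlay of D-MEM, 1% inactivated FBS, 0.75% methylcellulose with or without serial compound dilutions; 3 days at 37°C, fixed and stained with crystal violet in 50% ethanol, plaques counted; EC50 by linear regression.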

Vaccinia virus = test: Antiviral activity against Human Vaccinia virus ATCC VR-1549 infected in African green monkey Vero 76 cells assessed as reduction of virus-plaque formation after 3 days by crystal violet staining; format: functional, organism-based; settings: Orthopoxvirus vaccinia, ATCC VR-1549, Vero, 72 h
Human alphaherpesvirus 1 = test: Antiviral activity against Human herpesvirus 1 KOS ATCC VR-1493 infected in African green monkey Vero 76 cells assessed as reduction of virus-plaque formation after 3 days by crystal violet staining; format: functional, organism-based; settings: Human alphaherpesvirus 1, KOS ATCC VR1493, Vero, 72 h; method in brief: as §1
Staphylococcus aureus [6] = test: Antimicrobial activity against Staphylococcus aureus NCTC 4163 at 400 ug after 18 hrs by disc-diffusion method; format: functional; settings: NCTC 4163, 18 h, read-out: IZ
Method in brief: (§2)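 Disc diffusion on Mueller-Hinton II agar per CLSI; 9 mm paper discs loaded with 400 µg compound from DMSO solution, dried, placed on agar; growth inhibition zone diameter read after 18 h at 35°C.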

Staphylococcus aureus [7] = test: Antimicrobial activity against Staphylococcus aureus ATCC 25923 at 400 ug after 18 hrs by disc-diffusion method; format: functional; settings: ATCC 25923, 18 h, read-out: IZ; method in brief: as §2
[8] = tested on: Staphylococcus epidermidis; test: Antimicrobial activity against Staphylococcus epidermidis ATCC 12228 at 400 ug after 18 hrs by disc-diffusion method; format: functional; settings: for zone of inhibition at 400 µg/disc: ATCC 12228, 18 h, read-out: IZ; method in brief: as §2
[9] = tested on: Staphylococcus epidermidis; test: Antimicrobial activity against Staphylococcus epidermidis ATCC 35984 at 400 ug after 18 hrs by disc-diffusion method; format: functional; settings: for zone of inhibition at 400 µg/disc: ATCC 35984, 18 h, read-out: IZ; method in brief: as §2
Enterococcus hirae = test: Antimicrobial activity against Enterococcus hirae ATCC 10541 at 400 ug after 18 hrs by disc-diffusion method; format: functional; settings: for zone of inhibition at 400 µg/disc: ATCC 10541, 18 h, read-out: IZ; method in brief: as §2
Enterococcus faecalis = test: Antimicrobial activity against Enterococcus faecalis ATCC 29212 at 400 ug after 18 hrs by disc-diffusion method; format: functional; method in brief: as §2
Staphylococcus aureus [10] = test: Antimicrobial activity against Staphylococcus aureus ATCC 25923 after 18 hrs by twofold serial microdilution method; format: functional; settings: ATCC 25923, 18 h
Staphylococcus aureus [11] = test: Antimicrobial activity against Staphylococcus aureus ATCC 6538 after 18 hrs by twofold serial microdilution method; format: functional; settings: ATCC 6538, 18 h
Staphylococcus aureus [12] = test: Antimicrobial activity against hospital methicillin-resistant Staphylococcus aureus 57/05 after 18 hrs by twofold serial microdilution method; format: functional; settings: 57/05, 18 h
Method in brief: (§3)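 Twofold serial microdilution in Mueller-Hinton broth. Compound stock was made in DMSO and diluted in sterile water. Tested range was 0.125–512 µg/mL. Final inoculum was 10^5 CFU/mL. Plates were incubated 18 h at 35 °C. MIC is the lowest concentration preventing visible growth.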

Staphylococcus aureus [13] = test: Antimicrobial activity against hospital methicillin-resistant Staphylococcus aureus 79/05 after 18 hrs by twofold serial microdilution method; format: functional; settings: 79/05, 18 h; method in brief: as §3
Staphylococcus aureus [14] = test: Antimicrobial activity against hospital methicillin-resistant Staphylococcus aureus 80/05 after 18 hrs by twofold serial microdilution method; format: functional; settings: 80/05, 18 h; method in brief: as §3
Staphylococcus aureus [15] = test: Antimicrobial activity against hospital methicillin-resistant Staphylococcus aureus 81/05 after 18 hrs by twofold serial microdilution method; format: functional; settings: 81/05, 18 h; method in brief: as §3
Staphylococcus aureus [16] = test: Antimicrobial activity against hospital methicillin-resistant Staphylococcus aureus 522/11 after 18 hrs by twofold serial microdilution method; format: functional; settings: 522/11, 18 h; method in brief: as §3
[17] = tested on: Staphylococcus epidermidis; test: Antimicrobial activity against hospital methicillin-resistant Staphylococcus epidermidis 16/04 after 18 hrs by twofold serial microdilution method; format: functional; settings: 16/04, 18 h; method in brief: as §3
[18] = tested on: Staphylococcus epidermidis; test: Antimicrobial activity against hospital methicillin-resistant Staphylococcus epidermidis 76/04 after 18 hrs by twofold serial microdilution method; format: functional; settings: 76/04, 18 h; method in brief: as §3
Staphylococcus aureus [19] = test: Ratio of ciprofloxacin MIC to compound MIC for hospital methicillin-resistant Staphylococcus aureus 54/05 after 18 hrs by twofold serial microdilution method; format: functional
Method in brief: (§4)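 Ratio of MICs for ciprofloxacin and test agent, each from twofold serial broth microdilution in Mueller-Hinton broth following CLSI guidelines. DMSO stock was diluted in sterile water to 0.125–512 µg/mL, with a final inoculum of 10^5 CFU/mL.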

[20] = tested on: Staphylococcus epidermidis; test: Ratio of ciprofloxacin MIC to compound MIC for hospital methicillin-resistant Staphylococcus epidermidis 23/04 after 18 hrs by twofold serial microdilution method; format: functional; method in brief: as §4
[21] = tested on: Staphylococcus epidermidis; test: Ratio of ciprofloxacin MIC to compound MIC for hospital methicillin-resistant Staphylococcus epidermidis 62/04 after 18 hrs by twofold serial microdilution method; format: functional; method in brief: as §4
[22] = tested on: Staphylococcus epidermidis; test: Ratio of ciprofloxacin MIC to compound MIC for hospital methicillin-resistant Staphylococcus epidermidis 63/04 after 18 hrs by twofold serial microdilution method; format: functional; method in brief: as §4
[23] = tested on: Mycobacterium tuberculosis; test: Antimycobacterial activity against Mycobacterium tuberculosis H37Rv ATCC 25618; format: functional
Method in brief: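 Classical test-tube successive-dilution method in Youmans' modification of Proskauer and Beck liquid medium with 10% bovine serum. Inoculum came from 14-day cultures. DMSO stock was 10 mg/mL, diluted geometrically in medium. Tubes were incubated at 37 °C. Concentrations tested were 3.1, 6.2, 12.5, 25, 50 and 100 µg/ml. MIC is the minimum concentration inhibiting growth relative to compound-free tubes.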

Row | SMILES | CC50 [1] [µM] | EC50 [2] [µM] | CC50 [3] [µM] | EC50 [4] [µM] | CC50 [5] [µM] | EC50 (Yellow fever virus) [µM] | EC50 (Coxsackievirus B5) [µM] | EC50 (Vaccinia virus) [µM] | EC50 (Human alphaherpesvirus 1) [µM] | zone of inhibition at 400 µg/disc (Staphylococcus aureus [6]) [mm] | zone of inhibition at 400 µg/disc (Staphylococcus aureus [7]) [mm] | MIC (Staphylococcus aureus [10]) [µg/mL] | MIC (Staphylococcus aureus [11]) [µg/mL] | MIC (Staphylococcus aureus [12]) [µg/mL] | MIC (Staphylococcus aureus [13]) [µg/mL] | MIC (Staphylococcus aureus [14]) [µg/mL] | MIC (Staphylococcus aureus [15]) [µg/mL] | MIC (Staphylococcus aureus [16]) [µg/mL] | MIC [17] [µg/mL] | MIC [18] [µg/mL] | other results
1 | FC(F)(F)c1cccc(NC(=S)Nc2ccc(Cl)cc2)c1 | 6.8 | > 11 | 17 | > 17 | 10 | > 10 | > 11 | > 11 | > 11 | 12 | 12 | 8 (≈ 24.2 µM) | 8 (≈ 24.2 µM) | 16 (≈ 48.4 µM) | 16 (≈ 48.4 µM) | 16 (≈ 48.4 µM) | 16 (≈ 48.4 µM) | 16 (≈ 48.4 µM) | 16 (≈ 48.4 µM) | 8 (≈ 24.2 µM) | inhibition zone (IZ) [8]: inactive; inhibition zone (IZ) [9]: inactive; inhibition zone (IZ) (Enterococcus hirae): inactive; inhibition zone (IZ) (Enterococcus faecalis): inactive; Ratio (Staphylococcus aureus [19]): 128; Ratio [20]: 128; Ratio [21]: 128; Ratio [22]: 128; MIC [23]: > 100 µg/mL
2 | Fc1ccc(NC(=S)Nc2cccc(C(F)(F)F)c2)cc1Cl | 8 | > 20 | 11 | > 11 | 10 | > 10 | > 20 | > 20 | > 20 | 30 | 27 | 1 (≈ 2.87 µM) | 1 (≈ 2.87 µM) | 1 (≈ 2.87 µM) | 1 (≈ 2.87 µM) | 0.25 (≈ 0.717 µM) | 0.25 (≈ 0.717 µM) | 0.5 (≈ 1.43 µM) | 1 (≈ 2.87 µM) | 0.25 (≈ 0.717 µM) | zone of inhibition at 400 µg/disc [8]: 30 mm; zone of inhibition at 400 µg/disc [9]: 27 mm; zone of inhibition at 400 µg/disc (Enterococcus hirae): 34 mm; zone of inhibition at 400 µg/disc (Enterococcus faecalis; ATCC 29212, 18 h, read-out: IZ): 20 mm; Ratio (Staphylococcus aureus [19]): 128; Ratio [20]: 128; Ratio [21]: 128; Ratio [22]: 128; MIC [23]: 50 µg/mL (≈ 143 µM)
3 | FC(F)(F)c1cccc(NC(S)=NCc2ccccc2)c1 | 45 | > 35 | 40 | > 40 | 45 | > 45 | > 35 | > 35 | > 35 | 18 | 19 | 16 (≈ 51.6 µM) | 8 (≈ 25.8 µM) | 8 (≈ 25.8 µM) | 16 (≈ 51.6 µM) | 16 (≈ 51.6 µM) | 8 (≈ 25.8 µM) | 16 (≈ 51.6 µM) | 16 (≈ 51.6 µM) | 8 (≈ 25.8 µM) | zone of inhibition at 400 µg/disc [8]: 17 mm; zone of inhibition at 400 µg/disc [9]: 13 mm; inhibition zone (IZ) (Enterococcus hirae): inactive; inhibition zone (IZ) (Enterococcus faecalis): inactive; Ratio (Staphylococcus aureus [19]): 128; Ratio [20]: 128; Ratio [21]: 128; Ratio [22]: 128; MIC [23]: 25 µg/mL (≈ 80.6 µM)
4 | FC(F)(F)c1cccc(NC(=S)NCCc2ccccc2)c1 | 8.8 | > 46 | 48 | > 48 | 29 | > 29 | > 46 | > 46 | > 46 | 15 | 15 | 8 (≈ 24.7 µM) | 8 (≈ 24.7 µM) | 8 (≈ 24.7 µM) | 16 (≈ 49.3 µM) | 8 (≈ 24.7 µM) | 16 (≈ 49.3 µM) | 16 (≈ 49.3 µM) | 8 (≈ 24.7 µM) | 8 (≈ 24.7 µM) | zone of inhibition at 400 µg/disc [8]: 14 mm; zone of inhibition at 400 µg/disc [9]: 17 mm; zone of inhibition at 400 µg/disc (Enterococcus hirae): 17 mm; inhibition zone (IZ) (Enterococcus faecalis): inactive; Ratio (Staphylococcus aureus [19]): 128; Ratio [20]: 128; Ratio [21]: 128; Ratio [22]: 128; MIC [23]: 50 µg/mL (≈ 154 µM)
